Screening results from PubChem.
Shown are actives, neighbours in structure and some others; about 6.6% of the full set was active somewhere.
HEK293 NFkB inh: inhibitors of PMA/ionomycin-induced NF-kB reporter, primary screen, antigen receptor NF-kB inhibitor project, cell-based, HEK-293 luciferase reporter, luminescence. HEK-293 NF-kB luciferase reporter. inhibition, % at 3 µM. 62,000 tested, 0.21% active. AID 465, 2006;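 active = inhibition above the mean of all tested compounds plus 3 SD, cut at about 40% in these data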;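 also: 0% = stimulated DMSO wells and 100% = 10 µM reference inhibitor 5653914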
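Timing: 1 h pretreatment, 16 h stimulation, 37 °C; system: HEK-293 cells with stable firefly luciferase reporter driven by four HIV NF-kB elements; doses: 3 µM once, 0.30% DMSO; measured by: luciferase luminescence; control set: DMSO and 10 µM reference inhibitor; repeats: single test; reagent: PMA plus ionomycin mix as NF-kB-activating stimulus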
Her2 expr inh: inhibitors of Her2 protein expression, primary screen, SKBR-3 cells, AlphaScreen, 66K library | Receptor tyrosine-protein kinase erbB-2 (Homo sapiens), P04626 | SKBR-3 HER2 protein level, 18-24 h; stronger effect = lower value | HER2 level % of control, % at 10 µM | 65,000 tested, 0.69% active;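 active = HER2 level under 5% of the carrier-only control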;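 also: 100% = DMSO carrier and 0% = 500 nM PU-H71 HSP90 inhibitor; lower value means stronger loss of Her2 protein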
M1 ag: M1 muscarinic receptor agonists, primary screen, CHO-M1 cells, Fluo-4 calcium, agonist mode. Fluo-4 calcium fluorescence; stronger effect = higher value. B-score at 10 µM. Muscarinic acetylcholine receptor M1. 64,000 tested, 3% active;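 active = fluorescence rise, raw or as B-score row- and column-corrected plate score, outside the 99.7% band of its plate's samples, either direction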
BAP1 inh: inhibitors of BAP1 deubiquitinase, primary screen, biochemical, Ub-AMC fluorescence, kinetic | recombinant BAP1, Ub-AMC hydrolysis fluorescence kinetic; stronger effect = lower value | calls only at 20 µM | 72,000 tested, 0.48% active | AID 436, 2006;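 active = activity remaining at or below 50% of control, provided the compound also passes the data quality filters; inactive = the rest, including low values that fail the filters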;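 also: 100% = DMSO wells rate and 0% = substrate alone blank rate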
JNK3 inh: JNK3 kinase activity inhibitors, primary screen, biochemical, human, purified enzyme; Mitogen-activated protein kinase 10 (Homo sapiens), P53779; HTS; inhibition, % at 8 µM; 60,000 tested, 0.61% active; AID 746, 2007; in the data active = inhibition above about 17%;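 also: 0% = DMSO and 100% = reference inhibitor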
M1 antagonist: antagonists of rat M1 muscarinic receptor; Muscarinic acetylcholine receptor M1 (Rattus norvegicus), P08482; CHO-M1 cells, Fluo-4 calcium, ACh EC80 antagonist mode; stronger effect = lower value; B-score at 10 µM; 64,000 tested, 3.4% active; AID 628, 2007;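 active = calcium fluorescence response, raw or row-and-column corrected B-score, differing from the plate sample mean either way at a set confidence level, mostly lower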
Target sequence (P08482 whole entry, looked up): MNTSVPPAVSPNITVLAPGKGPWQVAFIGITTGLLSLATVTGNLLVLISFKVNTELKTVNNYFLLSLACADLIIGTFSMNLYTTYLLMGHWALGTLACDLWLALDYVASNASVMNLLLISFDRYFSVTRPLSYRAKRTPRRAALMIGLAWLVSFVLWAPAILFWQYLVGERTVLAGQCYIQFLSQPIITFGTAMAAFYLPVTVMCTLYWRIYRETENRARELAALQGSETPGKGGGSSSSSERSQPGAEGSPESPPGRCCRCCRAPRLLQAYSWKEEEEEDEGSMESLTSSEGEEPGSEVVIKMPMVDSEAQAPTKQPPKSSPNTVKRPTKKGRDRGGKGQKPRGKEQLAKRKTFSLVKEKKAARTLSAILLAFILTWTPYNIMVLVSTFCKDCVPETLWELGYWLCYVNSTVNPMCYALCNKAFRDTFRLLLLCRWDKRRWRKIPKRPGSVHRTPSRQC
BAP1 inh confirm: BAP1 deubiquitinase inhibitors, hit retest, confirmation, orthogonal assay, biochemical, Ub-ethyl ester substrate, HPLC readout; 310 tested, 8% active; purified BAP1, Ub-ethyl ester hydrolysis; stronger effect = lower value; shares compounds with BAP1 inh; % of control activity, % at 20 µM;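 active = percent of control activity at or below 60%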
* hit, by the source's call; i = inactive; x = no result shown; + = active, no number.

SMILES	HEK293 NFkB inh	Her2 expr inh	M1 ag	BAP1 inh	JNK3 inh	M1 antagonist	BAP1 inh confirm
COc1ccccc1OCc1ccc(C(=O)n2nc(C)c(Cl)c2C)o1	8.0	79.4	-0.0368	+	-0.7	0.0885	127.8
Cc1sc(NC(=O)CSc2nnc(-c3ccccc3)o2)c(C#N)c1C	6.9	93.4	0.0828	+	2.8	-0.0771	37.2*
CCCc1ccc(Oc2c(-c3ccc(O)c(C)c3O)n[nH]c2C)cc1	3.1	84.3	-1.01	+	-5.7	0.115	63.6
COc1cc2c(cc1OC)C(Nc1ccc(Br)cc1)=NC1(CCCC1)C2	x	x	x	i	x	x	x
CC1CN(S(=O)(=O)c2ccc(C(=O)Nc3nc4c(cc5c6c(cccc64)CC5)s3)cc2)CC(C)O1 (configuration not stated)	x	x	x	i	x	x	x
CCOC(=O)C1=C(C)NC(C)=C(C(=O)OCC)C1c1ccc(OC)c(O)c1	x	x	x	i	x	x	x
CC(=O)C(C(C)=O)c1c(Cl)c(O)c(O)c2c(C(=O)c3ccccc3)coc12	10.1	5.2	2.89	+	-6.6	-0.343	64.4
O=C(c1cccc([N+](=O)[O-])c1)c1ccc2c(c1)C(=O)N(c1ccccn1)C2=O	x	x	x	i	x	x	x
CC1(C)CC(=O)c2cc(C(=O)NC3CCSC3=O)c(=O)n(-c3ccccc3)c2C1 (configuration not stated)	13.6	94.0	-0.0885	+	-0.9	0.219	73.7
Cc1cccc(-n2c(=O)[nH]c3c(C(N)=O)nc(-c4ccccc4Cl)nc32)c1	20.6	26.9	-0.317	+	0.9	0.435	139.0
COc1ccc(CCN2C(=O)CC(C(=O)Nc3cccc(C)c3)SC2=Nc2ccccc2)cc1OC (configuration not stated)	x	x	x	i	x	x	x
CCOc1ccc2nc(NC(=O)CN3CCC(n4nnc5cc(F)ccc54)CC3)sc2c1	17.0	65.7	0.519	+	9.1	-1.92	97.7
O=C(NC(C(=O)N1CCOCC1)C12CC3CC(CC(C3)C1)C2)c1ccc([N+](=O)[O-])cc1 (configuration not stated)	x	x	x	i	x	x	x
O=C(Nc1cccc2c1C(=O)c1ccccc1C2=O)c1ccc(-c2ccccc2)cc1	x	x	x	i	x	x	x
CCCCS(=O)(=O)/C=C\C1C2C=CC(C2)C1S(=O)(=O)CCCC (configuration not stated)	21.9	108.0	-0.018	i	-5.3	0.216	x
c1ccc(-c2nnc3sc(-c4csc5c4CCCC5)nn23)cc1	-9.1	83.0	-0.159	+	-0.9	-1.97	59.4*
COc1ccc(Br)cc1/C=c1\sc2nc(-c3ccco3)nn2c1=O	-2.1	65.8	-1.33	+	0.5	-1.72	74.7
CCOC(=O)C1=C(C)N=c2s/c(=C/c3ccco3)c(=O)n2C1c1cccc(OC)c1 (configuration not stated)	17.2	91.7	0.666	+	-6.0	0.034	65.6
Cc1ccc(-c2nc3s/c(=C\c4ccco4)c(=O)n3n2)cc1	5.5	75.0	-1.13	+	-1.8	-0.0838	55.0*
O=S(=O)(c1ccc2ccccc2c1)N1CCCCC1	7.2	138.3	0.693	i	0.2	0.966	x
c1ccc(-c2ccc(OCCCn3cncn3)cc2)cc1	-2.8	84.7	-0.148	i	0.3	-0.0539	x
Cc1ccc(-c2cc(-c3cc(Cl)ccc3O)on2)cc1	x	x	x	i	x	x	x
COc1ccc(C(=O)Nc2ccccc2C)cc1	x	x	x	i	x	x	x
COc1cccc(C(=O)Nc2nc(-c3cc(C)ccc3C)cs2)c1	x	x	x	i	x	x	x
CCOC(=O)N1CCC(NC(=O)c2ccc3c(c2)sc2nc(-c4ccccc4)cn23)CC1	-10.7	46.8	x	+	12.7	x	101.3
SMILES	HEK293 NFkB inh	Her2 expr inh	M1 ag	BAP1 inh	JNK3 inh	M1 antagonist	BAP1 inh confirm
CCOC(=O)C1CCN(c2nc3cc(OC)ccc3cc2C#N)CC1	4.6	104.9	0.611	+	4.3	-0.465	116.8
O=C(O)c1c(-c2ccccc2)c2oc3ccccc3c2[nH]c1=O	12.1	69.2	0.147	+	4.8	0.138	115.4
CCOC(=O)C1CCCN(c2ccc(NC(=O)c3snc4c(=O)[nH]cnc34)cc2)C1 (configuration not stated)	0.9	100.6	-0.614	+	3.7	-0.013	103.3
O=C(O)c1cc(N2C(=O)c3ccccc3C2=O)cc(N2C(=O)c3ccccc3C2=O)c1	x	x	x	i	x	x	x
NS(=O)(=O)c1ccc(N=Cc2ccc(F)cc2)cc1	x	x	x	i	x	x	x
CCOC(=O)c1sc(NC(=O)c2noc3c2CCCC3)c(C(=O)OCC)c1C	11.9	80.2	-0.258	+	0.1	0.154	i
Cc1ccc2cc(CN(Cc3ccc4c(c3)OCO4)Cc3nnnn3Cc3ccco3)c(=O)[nH]c2c1C	14.6	63.5	1.23	+	-6.1	0.142	94.4
CCOc1ccc(C2C=C(c3ccc(C)cc3)Nc3nnnn32)cc1 (configuration not stated)	4.7	84.7	1.47	i	2.5	0.138	x
COc1cccc(-n2c(Cc3cc(=O)[nH]c(=O)[nH]3)nnc2SCC(=O)N2CCCC2)c1	-2.5	89.8	-1.89	i	7.5	-0.172	x
COc1cccc(OCCNc2cc(N3CCN(C)CC3)ccc2[N+](=O)[O-])c1	x	x	x	i	x	x	x
CCCc1ccc(Oc2cn[nH]c2-c2ccc(O)c(C)c2O)cc1	-9.3	45.5	-1.92	+	-1.4	0.0227	58.8*
O=C(c1cccs1)N1CCN(CCc2ccccc2)CC1	12.7	84.2	-0.104	i	0.7	-0.125	x
O=C1C2C3c4ccccc4C(c4ccccc43)C2C(=O)N1c1ccccc1F (configuration not stated)	x	x	x	i	x	x	x
Cc1ccc(-c2nc3ccccc3s2)cc1NC(=O)c1ccccc1I	x	x	x	i	x	x	x
Cc1cccn2c(=O)c3cc(C(=O)N4CCc5ccccc54)n(C)c3nc12	-3.2	79.5	-0.49	+	-1.3	-1.28	i
N#Cc1c(NC(=O)CN2CCN(S(=O)(=O)c3ccc4c(c3)OCCO4)CC2)sc2c1CCC2	2.4	93.6	-0.00327	+	1.1	0.0808	104.4
COc1ccc(Cn2c(O)cc(=O)[nH]c2=O)cc1	x	174.7	-0.239	i	-3.1	0.145	x
COc1ccc(NC(=O)c2ccccc2NC(=O)C2CCCO2)cc1 (configuration not stated)	-8.8	118.9	0.492	i	4.6	0.975	x
O=C1c2ccccc2NC(c2ccco2)N1O (configuration not stated)	6.4	91.5	0.372	i	6.5	0.204	x
CCOC(=O)C1Cn2c(nc3c(c2=O)C2(CCCC2)Cc2ccccc2-3)S1 (configuration not stated)	-0.5	82.8	-0.718	+	-10.8	1.07	96.6
